Results: ChEMBL document CHEMBL1221284, “Development of 2-pyrrolidinyl-N-methyl pyrimidones as potent and orally bioavailable HIV integrase inhibitors” (Bioorg Med Chem Lett, 2010)

Assays:
[1] = Terminal phase half life in rat at 3 mg/kg, po and 3 mg/kg, iv; assay type: ADME, organism-based; conditions: in vivo, read-out: beta t1/2 (converted)
How it was run: (§1)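 The iv dose was given in DMSO/PEG400/H2O (20–40–40%) and the oral dose in 1% methylcellulose. Terminal-phase plasma half-life was taken from the iv administration and AUC from the oral administration.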

[2] = AUC in rat at 3 mg/kg, po and 3 mg/kg, iv; assay type: ADME, organism-based; conditions: plasma; how it was run: as §1
[3] = system: Human immunodeficiency virus 1; experiment: Antiviral activity against HIV1 3B infected in human MT4 cells assessed as inhibition of viral infections in presence of 50 % normal human serum; assay type: functional; conditions: Human immunodeficiency virus 1, 3B, read-out: CIC95
How it was run: (§2)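 Spread assay measuring inhibition of HIV-1 IIIb infection spread in MT-4 T-lymphoid cell culture. The medium held 10% fetal bovine serum for line 3 and 50% normal human serum for line 4. The readout is the 95% inhibitory concentration (CIC95).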

[4] = Oral bioavailability in rat at 3 mg/kg; assay type: ADME, organism-based; conditions: in vivo; how it was run: as §1
[5] = Plasma clearance in rat at 3 mg/kg, po and 3 mg/kg, iv; assay type: ADME, organism-based; how it was run: as §1
[6] = target: Human immunodeficiency virus type 1 integrase (Human immunodeficiency virus 1, UniProt Q7ZJM1); experiment: Inhibition of HIV 1 recombinant integrase
How it was run: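 Recombinant HIV-1 integrase was pre-assembled on immobilized oligonucleotides. Inhibitor was added after assembly and washing. IC50 is the inhibitor concentration that reduces integrase activity by 50%.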

[7] = system: Human immunodeficiency virus 1; experiment: Antiviral activity against HIV1 3B infected in human MT4 cells assessed as inhibition of viral infections in presence of 10% fetal bovine serum; assay type: functional; conditions: Human immunodeficiency virus 1, 3B, read-out: CIC95; how it was run: as §2
[8] = system: Human immunodeficiency virus 1; experiment: Antiviral activity against HIV1 harboring integrase V151I mutant relative to wild type; assay type: functional
[9] = organism: Homo sapiens; experiment: Plasma protein binding in human; conditions: read-out: PPB (converted)
[10] = Terminal phase half life in dog at 1 mg/kg, iv and 2 mg/kg, po; conditions: in vivo, read-out: beta t1/2 (converted)
[11] = system: Human immunodeficiency virus 1; experiment: Antiviral activity against HIV1 harboring integrase F121Y mutant relative to wild type
[12] = AUC in dog at 1 mg/kg, iv and 2 mg/kg, po; conditions: plasma
[13] = system: Human immunodeficiency virus 1; experiment: Antiviral activity against HIV1 harboring integrase T125K and […] double mutant relative to wild type; assay type: functional
[14] = Oral bioavailability in dog at 1 mg/kg; assay type: ADME, organism-based, Canis lupus familiaris; conditions: in vivo; how it was run: as §1
[15] = system: Human immunodeficiency virus 1; experiment: Antiviral activity against HIV1 harboring integrase T66I and M154I double mutant relative to wild type; assay type: functional
[16] = system: Human immunodeficiency virus 1; experiment: Antiviral activity against HIV1 harboring integrase T125K mutant relative to wild type; assay type: functional
[17] = system: Human immunodeficiency virus 1; experiment: Antiviral activity against HIV1 harboring integrase T66I and S153Y double mutant relative to wild type; assay type: functional
[18] = system: Human immunodeficiency virus 1; experiment: Antiviral activity against HIV1 harboring integrase N155S mutant relative to wild type; assay type: functional
[19] = system: Human immunodeficiency virus 1; experiment: Antiviral activity against HIV1 harboring integrase T66I mutant relative to wild type; assay type: functional
[20] = system: Human immunodeficiency virus 1; experiment: Antiviral activity against HIV1 harboring integrase T66/L74M and V151L double mutant relative to wild type; assay type: functional
[21] = Plasma protein binding in rat; assay type: ADME, cell-free; conditions: read-out: PPB (converted)
[22] = Metabolic stability in rat liver microsomes assessed as glucuronidation rate after 1 hr in presence of UDPGA; assay type: ADME, Microsome
How it was run: (§3)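 Rat liver microsomes (1 mg/mL) were incubated with test compound for 1 h. The cofactor was UDPGA for glucuronidation and NADPH for oxidation. Substrate loss was measured by LC/MS/MS and expressed as % of initial remaining.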

[23] = Metabolic stability in rat liver microsomes assessed as oxidation rate after 1 hr in presence of NADPH; assay type: ADME, Microsome; how it was run: as §3

Sequence of Human immunodeficiency virus type 1 integrase (Q7ZJM1 whole entry): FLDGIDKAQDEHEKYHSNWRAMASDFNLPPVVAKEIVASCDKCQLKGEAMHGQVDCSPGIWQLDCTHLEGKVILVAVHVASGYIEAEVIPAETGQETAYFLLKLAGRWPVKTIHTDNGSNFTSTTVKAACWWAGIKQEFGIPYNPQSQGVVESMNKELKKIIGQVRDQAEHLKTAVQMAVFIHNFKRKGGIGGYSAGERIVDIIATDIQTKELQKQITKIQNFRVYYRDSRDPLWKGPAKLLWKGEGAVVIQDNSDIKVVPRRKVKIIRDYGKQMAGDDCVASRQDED

| Compound | half-life [1] [h] | AUC [2] [µM·h] | IC95 [3] [nM] | bioavailability [4] [%] | clearance [5] [mL/min/kg] | IC50 [6] [nM] | IC95 [7] [nM] | other results |
| --- | --- | --- | --- | --- | --- | --- | --- | --- |
| CC(=O)N1C[C@@H](F)C[C@H]1c1nc(C(=O)NCc2ccc(F)c(C)c2)c(O)c(=O)n1C | 1.4 | 0.5 | 31 | 17 | 39 | 27 | 16 | – |
| CC(=O)N1C[C@@H](F)C[C@H]1c1nc(C(=O)NCc2ccc(C)c(Cl)c2)c(O)c(=O)n1C | 3 | 3.7 | 46 | 94 | 29 | 32 | 5 | Ratio IC50 [8]: 1; fraction unbound [9]: 0.022; half-life [10]: 1.2 h; Ratio IC50 [11]: 1.5; AUC [12]: 6.4 µM·h; Ratio IC50 [13]: 3.5; bioavailability [14]: 80%; Ratio IC50 [15]: 0.8; Ratio IC50 [16]: 1; Ratio IC50 [17]: 0.8; Ratio IC50 [18]: 8; Ratio IC50 [19]: 1; Ratio IC50 [20]: 2.5 |
| COC(=O)N1C[C@@H](F)C[C@H]1c1nc(C(=O)NCc2ccc(C)c(Cl)c2)c(O)c(=O)n1C | 7.4 | 1.2 | 63 | 10 | 9.9 | 20 | 16 | – |
| COC(=O)N1C[C@@H](F)C[C@H]1c1nc(C(=O)NCc2ccc(F)c(Cl)c2)c(O)c(=O)n1C | 1.5 | 1.3 | 31 | 25 | 21 | 19 | 16 | – |
| Cn1c([C@@H]2C[C@H](F)CN2C2CC2)nc(C(=O)NCc2ccc(F)cc2)c(O)c1=O | – | – | 250 | – | – | 20 | 63 | – |
| Cn1c([C@@H]2C[C@H](F)CN2Cc2ccon2)nc(C(=O)NCc2ccc(F)cc2)c(O)c1=O | – | – | 625 | – | – | 10 | 156 | – |
| CC(=O)N1C[C@@H](F)C[C@H]1c1nc(C(=O)NCc2ccc(F)cc2)c(O)c(=O)n1C | 0.3 | 1.2 | 17 | 31 | 64 | 15 | 14 | fraction unbound [9]: 0.21; fraction unbound [21]: 0.37; remaining at 1 h [22]: 43%; Ratio IC50 [13]: 15; Ratio IC50 [15]: 2; remaining at 1 h [23]: 40%; Ratio IC50 [17]: 5; Ratio IC50 [18]: 15; Ratio IC50 [20]: 10 |
| COC(=O)N1C[C@@H](F)C[C@H]1c1nc(C(=O)NCc2ccc(F)cc2)c(O)c(=O)n1C | 0.6 | 1.2 | 63 | 44 | 46 | 10 | 31 | – |
| CN(C)C(=O)N1C[C@@H](F)C[C@H]1c1nc(C(=O)NCc2ccc(F)cc2)c(O)c(=O)n1C | – | – | 125 | – | – | 10 | 125 | – |
| Cn1c([C@@H]2C[C@H](F)CN2S(C)(=O)=O)nc(C(=O)NCc2ccc(F)cc2)c(O)c1=O | – | – | 125 | – | – | 15 | 31 | – |
| CN(C)S(=O)(=O)N1C[C@@H](F)C[C@H]1c1nc(C(=O)NCc2ccc(F)cc2)c(O)c(=O)n1C | – | – | 125 | 16 | 64 | 9 | 31 | – |
| Cn1c([C@@H]2C[C@H](F)CN2C(=O)c2cnccn2)nc(C(=O)NCc2ccc(F)cc2)c(O)c1=O | 0.2 | 2.3 | 16 | 18 | 77 | 10 | 16 | – |
| CN(C)C(=O)C(=O)N1C[C@@H](F)C[C@H]1c1nc(C(=O)NCc2ccc(F)cc2)c(O)c(=O)n1C | 1.6 | 0.2 | 16 | 19 | 138 | 21 | 16 | – |
| CC(=O)N1C[C@@H](F)C[C@H]1c1nc(C(=O)NCc2ccc(F)c(Cl)c2)c(O)c(=O)n1C | 0.7 | 0.5 | 17 | 20 | 43 | 24 | 3 | Ratio IC50 [8]: 1; half-life [10]: 7.1 h; Ratio IC50 [11]: 4; AUC [12]: 2.8 µM·h; Ratio IC50 [13]: 17; bioavailability [14]: 34%; Ratio IC50 [15]: 3; Ratio IC50 [16]: 1; Ratio IC50 [17]: 3; Ratio IC50 [18]: 31; Ratio IC50 [19]: 2; Ratio IC50 [20]: 31 |
| CN1C[C@@H](F)C[C@H]1c1nc(C(=O)NCc2ccc(F)cc2)c(O)c(=O)n1C | – | 4.5 | 125 | – | 21 | 23 | 63 | half-life [10]: 3.7 h; AUC [12]: 23.1 µM·h; bioavailability [14]: 116% |
